Screening results from PubChem.
CHOP inh: blocks CHOP induction under ER stress | AID 2732 | CHO-K1 CHOP-promoter luciferase, tunicamycin-induced, 15-18 h | 220,000 compounds, 3.8% hits | inhibition, % at 10 µM;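 active = compounds that reduced the stress-induced luciferase reporter signal by more than about 70% of percent inhibition, limit read from the data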;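 also: 0% = tunicamycin plus vehicle and 100% = wells without tunicamycin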
CHOP UPR activ: activators of apoptotic arm of unfolded protein response (CHOP); activation, % at 10 µM; AID 449763; 330,000 compounds, 0.34% hits; CHO-CHOP luciferase reporter, UPR activation, luminescence; percent of tunicamycin response over DMSO baseline;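 active = at 10 µM dose, activation of 40% or more, normalized to positive control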;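 also: 100% = tunicamycin at 10 µg/mL and 0% = DMSO alone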
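Assay system: CHO cells with stable CHOP pathway luciferase reporter; Buffer or medium: F12 plus 10% serum; Times: 16-18 h cell attachment, then 6 h compound exposure, 37 °C; Signal: luciferase luminescence; Read-out basis: percent activation relative to tunicamycin control; Control set: tunicamycin high control, DMSO low control.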
p-CIP stab down: p/CIP protein destabilization; Q05BA5; F442A p/CIP-EGFP cells, EGFP fluorescence, 16 h; decrease of EGFP signal, % at 10 µM; 290,000 compounds, 0.01% hits;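 active = EGFP signal decrease of at least 30% at 10 µM or well 3 SD below plate mean, unless failing retest; inactive = the rest, including hits failing retest or dose response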
B2AR ag: activates human beta-2 adrenergic receptor causing internalization; 340,000 compounds, 0.43% hits; Am2.2-beta2AR cells, FAP receptor internalization, flow cytometry; AID 504454; P07550; response, % (test concentration not listed);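 active = response above a set limit, near 3 SD of response in nonfluorescent compounds, cut at about 42% in these data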
Target sequence (P07550 whole entry, looked up): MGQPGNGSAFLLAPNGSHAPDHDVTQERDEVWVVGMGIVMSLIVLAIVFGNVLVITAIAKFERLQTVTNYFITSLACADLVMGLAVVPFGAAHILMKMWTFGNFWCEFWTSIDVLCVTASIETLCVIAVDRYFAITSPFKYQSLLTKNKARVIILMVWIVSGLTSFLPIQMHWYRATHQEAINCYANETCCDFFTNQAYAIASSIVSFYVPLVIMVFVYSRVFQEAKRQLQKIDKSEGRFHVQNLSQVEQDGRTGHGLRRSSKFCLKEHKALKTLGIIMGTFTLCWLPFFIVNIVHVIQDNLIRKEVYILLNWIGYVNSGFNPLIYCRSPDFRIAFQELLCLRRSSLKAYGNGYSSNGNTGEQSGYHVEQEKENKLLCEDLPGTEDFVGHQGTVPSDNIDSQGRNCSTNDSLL
Dynein cargo inh: dynein cargo transport inhibition; AID 1381; 220,000 compounds, 0.47% hits; z-score, hits read low; 3617.4 mouse cells, GR-EGFP nuclear translocation imaging; test concentration mostly 20 µM; stimulated with dexamethasone, 1 µM; active compounds read low;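 active = plate z-score of nuclear minus cytoplasmic receptor signal below a set negative limit, without overly bright fluorescence or cell loss, cut at about -3.5 in these data, passing the limit was not always enough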;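 also: z-score of nuclear minus cytoplasmic ring GR-EGFP intensity difference per well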
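Also added: dexamethasone, 1.0 µM final. Medium: tet-free, stripped-serum medium. Detection: fixed, Hoechst-stained cells imaged at 10x for EGFP. Read-out: nuclear-to-cytoplasmic GR-EGFP distribution per well. Times: induction 48 h, compound 1 h, agonist 30 min.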
UPR XBP1 act: activators of adaptive arm of unfolded protein response (XBP1); CHO-XBP1 luciferase reporter, IRE1-XBP1 UPR activation, luminescence; percent of tunicamycin response, DMSO as zero; activation, % at 20 µM; 330,000 compounds, 0.33% hits; AID 463104;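 active = versus positive control, 20 µM dose yields 30% or more activation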;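 also: 100% = tunicamycin at 10 µg/mL and 0% = DMSO only wells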
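Assay system: IRE1-XBP1 luciferase reporter CHO line. Input: 1000 cells/well. Buffer or medium: F12 with 10% serum. Doses: 20 µM, 1% DMSO. Times: overnight seeding at 37 °C, 6 h compound treatment at 37 °C. Technique: Steady-Glo luciferase glow luminescence, 10 min after reagent addition.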
Dynein confirm: dynein cargo transport inhibition, confirmation; calls only at 20 µM; shares compounds with Dynein cargo inh; 3617.4 GR-EGFP nuclear translocation imaging, dexamethasone-induced; AID 463116; 1,000 compounds, 69% hits;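 active = inhibition of receptor movement into the nucleus at or above a set limit in both runs, with normal cell brightness and cell count; inconclusive = limit reached in only one run, brightness and count normal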;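 also: dexamethasone at 1 µM final in well for 30 min; nuclear minus cytoplasmic GR-EGFP mean intensity difference in channel 2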
Active calls of the source: *; i = inactive; ? = inconclusive; · = no result shown; + = active, no number. The sample as a whole holds a higher share of hits than the screen did.

SMILES	CHOP inh	CHOP UPR activ	p-CIP stab down	B2AR ag	Dynein cargo inh	UPR XBP1 act	Dynein confirm
CC(CCCC(C)(C)O)CC1C2=C(CCCC2=O)OC2=C1C(=O)CCC2 (stereo unspecified)	19	1	11	-1	-0.0044	2	·
CCOC(=S)SCC(=O)Nc1nc(C)c(C)s1	-95	3	-2	-1	-3.9*	-5	+
O=C1ON=C(c2ccccc2)/C1=C\c1ccco1	-13	3	-1	0	-4.4*	11	+
CCC(=O)OC1CC(C)N(C(=O)c2ccccc2)c2ccc(C)cc21 (stereo unspecified)	33	-1	-4	-7	-0.27	-2	·
COc1ccc(C(=O)c2sc3nc(C)cc(-c4cccs4)c3c2N)cc1	35	·	-10	-74	-7.8	·	?
O=C(Nc1cccc(F)c1)c1cc(S(=O)(=O)N2CCOCC2)cs1	-4	1	-18	9	0.44	-2	·
N#CC1=C(N)C(C#N)(C#N)C(c2ccncc2)C2CN(C(=O)OCc3ccccc3)CC=C12 (stereo unspecified)	10	11	-3	15	-4	10	i
CNc1ccc(/C=C2\CSc3ccccc3C2=O)cc1[N+](=O)[O-]	-27	3	4	-3	-4*	5	i
CCn1c(C)c(CS(=O)(=O)c2ccccc2)[nH]c1=O	-32	2	5	-8	-5.6*	-5	+
Cc1ccc(C(=O)NCC(=O)NC23CC4CC(CC(C4)C2)C3)cc1	·	3	-4	-4	·	2	·
O=C(CSc1nnc(-c2ccc(F)cc2)o1)Nc1ccccc1N1CCOCC1	·	0	·	-14	2	3	·
O=C(NCCCN1CCCCCC1)c1ccc2c(Cl)c3c(nc2c1)CCCC3	58	0	4	2	-3.7*	-1	+
CC(C)CNC(=O)c1c(N)n(/N=C/c2cccnc2)c2nc3ccccc3nc12	·	·	-13	·	·	·	·
Cc1ccc(C2(C)NC(=O)N(CC(=O)Nc3c(C)n(C)n(-c4ccccc4)c3=O)C2=O)cc1 (stereo unspecified)	-2	2	-2	-11	-0.12	0	·
CS(=O)(=O)NCCCCNc1ccc(C(F)(F)F)cc1[N+](=O)[O-]	7	0	-1	-8	-0.083	-2	·
Cc1cc(-c2cccs2)c2c(N)c(C(=O)c3ccc4c(c3)OCO4)sc2n1	31	1	-3	-26	-11	0	?
CCOC(=O)c1c(NC(=S)N2CCOCC2)sc2c1CCN(C(=O)OCC)C2	41	10	-20	2	-4.7*	21	+
Cc1cccc(NC(=O)COc2ccc(/C=N\n3cnnc3)cc2)c1	1	-1	-3	-7	-0.47	-1	·
CCn1c(SCC(=O)N2CCOCC2)nc2oc3c(Cl)cc(Cl)cc3c(=O)c2c1=O	-66	18	-15	·	-3.5*	-1	+
CC(=O)OCCCNc1cc(SCc2ccco2)c2nonc2c1[N+](=O)[O-]	22	-1	6	37	-5.5*	-2	+
CCc1c(C)sc(NC(=O)CC#N)c1C#N	23	1	-2	-4	-0.2	-2	·
Cc1nnc(-c2cccc(Br)c2)c2cn(-c3ccccc3)nc12	66	-2	-2	-9	-0.81	1	·
O=C1C(O)=CC(=C(c2ccccc2)c2ccccc2)c2ccccc21	·	·	·	6	·	·	·
CC(C)(C)NCC(O)COc1nsnc1N1CCOCC1 (stereo unspecified)	-6	·	·	·	·	·	·
O=C(CCSc1ccccn1)c1ccccc1	3	2	-6	6	-4*	-4	i
SMILES	CHOP inh	CHOP UPR activ	p-CIP stab down	B2AR ag	Dynein cargo inh	UPR XBP1 act	Dynein confirm
COc1cccc(Nc2ncccc2C(=O)NCc2ccccc2)c1	14	·	-11	-145	-9.6	·	i
N#CC(C#N)=C1C=C2C=C(N3CCCCCC3)CCC2CC1 (stereo unspecified)	9	·	-375	·	-3.7*	·	+
c1ccc(CCSc2nccn2-c2ccccc2)cc1	40	1	-19	-4	0.44	5	·
C#CCOCCOCCOCCNc1nc(N2CCN(C(=O)CCCCCCCCCCNC(=O)[C@H](CCCCN)n3cc(CCO)nn3)CC2)nc(N2CCN(C(=O)CCCCCCCCCCNC(=O)[C@H](CCCN=C(N)N)n3cc(C[C@@H](C)CC)nn3)CC2)n1	·	-2	·	19	·	1	·
Cc1ccc(O)c(NC(=O)c2cc([N+](=O)[O-])ccc2Cl)c1	-25	-1	19	17	-3.7*	-3	+
O=C1/C(=C/c2ccc(N3CCCC3)cc2)NC(=S)N1C1CC1	-5	14	-20	-94	-5	-1	+
Cc1cnc(NC(=O)c2nn(C)cc2[N+](=O)[O-])s1	-13	2	-12	1	-3.6*	-3	+
Oc1c(Cl)cc(Cl)c2c1NCCC2	34	1	-2	-3	-4.7*	-1	i
Cc1ccc(C)c2nc3sc(C(=O)N4CCCc5ccccc54)c(N)c3cc12	-5	-2	17	-401	-7.1	-3	i
Cc1ccc(C)c(CSC2=NCCN2S(=O)(=O)c2ccccc2)c1	·	1	0	0	·	-7	·
COc1ccc(C)cc1-n1nnnc1SCC(=O)NC1CCS(=O)(=O)C1 (stereo unspecified)	·	2	·	-7	·	0	·
O=C(CN1CCCc2ccccc21)NC(=O)NC1CCCCC1	47	0	9	10	-3.6	4	i
C=CCc1cccc(/C=N/NC(=O)C[n+]2ccccc2)c1O	·	2	-1	-2	·	-2	·
CN(C)c1ccc(C2CC(=O)C=C(Nc3ccccc3N)C2)cc1 (stereo unspecified)	-13	1	11	3	-0.44	1	·
O=C(O)c1ccc(C=C(c2nc3ccccc3s2)c2nc3ccccc3s2)cc1	10	0	20	11	-4.6*	2	+
O=C(Nc1cccc(Cl)c1Cl)c1snnc1-c1ccccc1	1	-3	-4	1	·	0	·
COC(=O)C(=C/C(C)=C/c1cccs1)C(=O)OC	-196	16	1	4	-4*	1	?
CCOC(=O)N1C/C(=C\c2ccccc2)C(=O)/C(=C/c2ccccc2)C1	55	·	1	35	-4.9*	·	+
Nc1nc(SCc2ccc([N+](=O)[O-])cc2)c2ncn([C@@H]3O[C@H](CO)[C@H](O)C3O)c2n1 (stereo partly specified)	-12	·	·	·	·	·	·
O=c1c(Cl)cc(Cl)nn1-c1ccccc1	-33	3	-1	16	-3.5*	0	+
Cn1cc([N+](=O)[O-])c(C(=O)Nc2nc(-c3ccc(Cl)cc3)cs2)n1	-44	16	-9	33	-3.9*	5	+
